Calls of active or inactive are those of the source. The rule behind the calls is not given here. Bounds are passed on as bounds.

One series relates to Vaccinia virus. The series can be described thus: Antiviral activity against Vaccinia virus infected in HEL assessed as inhibition of virus-induced cytopathicity after 3 days. It counts as functional, organism-based. The following applies: Orthopoxvirus vaccinia, 72 h. For orientation: Damage to the host cells serves as the signal in cytopathic effect assays.
Series [1] relates to Human alphaherpesvirus 1. Put plainly: Antiviral activity against HSV1 KOS infected in HEL assessed as inhibition of virus-induced cytopathicity after 3 days. It counts as functional, organism-based. The settings on record: Human alphaherpesvirus 1, KOS, 72 h.
The subject of the next series is Human alphaherpesvirus 2. Put plainly: Antiviral activity against HSV2 G infected in HEL assessed as inhibition of virus-induced cytopathicity after 3 days. It counts as functional, organism-based. The following applies: Human alphaherpesvirus 2, strain G, 72 h. Summed up: (§1)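 Confluent cell monolayers infected with 100 CCID50 of virus in the presence of test compound at 100, 20,... μM. Cytopathicity was scored once it was complete in untreated infected controls.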

Series [2] concerns Human alphaherpesvirus 1. The series can be described thus: Antiviral activity against acyclovir-resistant thymidine kinase deficient HSV1 KOS infected in HEL assessed as inhibition of virus-induced cytopathicity after 3 days. It counts as functional, organism-based. The following applies: Human alphaherpesvirus 1, KOS, 72 h.
The test system of series [3] is Human alphaherpesvirus 3. The series can be described thus: Antiviral activity against VZV OKA expressing thymidine kinase infected in HEL cells assessed as inhibition of virus-induced cytopathogenicity after 3 days. It counts as functional, cell-based. The settings on record: Human alphaherpesvirus 3, strain Oka vaccine, 72 h.
The test system of series [4] is Human alphaherpesvirus 3. The series can be described thus: Antiviral activity against thymidine kinase-deficient VZV 07/1 infected in human HEL cells assessed as reduction of virus-induced cytopathogenicity after 3 days. The settings on record: Human alphaherpesvirus 3, 07/1, HEL, 72 h. It counts as functional, organism-based.
Series [5] is described as follows: Cytotoxicity against HEL assessed as minimum compound concentration causes microscopically detectable alteration of cell morphology after 3 days. It counts as cell-based. The following applies: human, HEL cells.
Series [6] can be described thus: Cytotoxicity against HEL after 3 days. It counts as cell-based. The settings on record: human, HEL cells. Summed up: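 HEL cells were seeded at 5×10^3 cells/well and allowed to grow for 24 h, then given medium with varying compound concentrations. After 3 days at 37 °C, cells were counted with a Coulter counter.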
The test system of series [7] is Vesicular stomatitis virus. The series can be described thus: Antiviral activity against Vesicular stomatitis virus infected in MDCK assessed as inhibition of virus-induced cytopathicity after 3 days. It counts as functional, organism-based.
The test system of series [8] is Influenza A virus. The series can be described thus: Antiviral activity against Influenza A virus H1N1 infected in MDCK assessed as inhibition of virus-induced cytopathicity after 3 days. It counts as functional, organism-based.
Series [9] concerns Influenza A virus. The series can be described thus: Antiviral activity against Influenza A virus H3N2 infected in MDCK assessed as inhibition of virus-induced cytopathicity after 3 days. It counts as functional, organism-based.
The test system of the next series is Influenza B virus. The series can be described thus: Antiviral activity against Influenza B virus infected in MDCK assessed as inhibition of virus-induced cytopathicity after 3 days. It counts as functional, organism-based.
For a further series, the system named is Human respirovirus 3. The series can be described thus: Antiviral activity against Parainfluenza-3 virus infected in african green monkey Vero assessed as inhibition of virus-induced cytopathicity after 3 days. It counts as functional, organism-based. Summed up: as §1
The subject of series [10] is Mammalian orthoreovirus 1. The series can be described thus: Antiviral activity against Reovirus-1 infected in african green monkey Vero assessed as inhibition of virus-induced cytopathicity after 3 days. It counts as functional, organism-based. Summed up:
as §1

A further series has as its system Sindbis virus. The series can be described thus: Antiviral activity against Sindbis virus infected in african green monkey Vero assessed as inhibition of virus-induced cytopathicity after 3 days. It counts as functional, organism-based. A digest of the protocol: as §1
For a further series, the system named is Punta Toro virus. The series can be described thus: Antiviral activity against Punta Toro virus infected in african green monkey Vero assessed as inhibition of virus-induced cytopathicity after 3 days. It counts as functional, organism-based. Summed up:
as §1

Series [11] relates to Vesicular stomatitis virus. Put plainly: Antiviral activity against Vesicular stomatitis virus infected in human HeLa assessed as inhibition of virus-induced cytopathicity after 3 days. It counts as functional, organism-based.
Another series relates to Coxsackievirus B4. Put plainly: Antiviral activity against Coxsackievirus B4 infected in human HeLa assessed as inhibition of virus-induced cytopathicity after 3 days. It counts as functional, organism-based. A digest of the protocol:
as §1

Series [12] concerns Respiratory syncytial virus. Put plainly: Antiviral activity against Respiratory syncytial virus infected in human HeLa assessed as inhibition of virus-induced cytopathicity after 3 days. It counts as functional, organism-based. A digest of the protocol: as §1

Usually EC50 stands for the concentration that produces a half-maximal response. What is called CC50 is the concentration that lowers cell viability or growth by half. For `CCCCNc1nc(N)nc2c1ncn2C/C=C/CP(=O)(OCOC(=O)C(C)(C)C)OCOC(=O)C(C)(C)C`, the EC50 was more than 100 µM in the series on Vaccinia virus; more than 100 µM with Human alphaherpesvirus 1 [1]; more than 100 µM in the series with Human alphaherpesvirus 2; more than 100 µM with Human alphaherpesvirus 1 [2]; 32.4 µM with Human alphaherpesvirus 3 [3]; 43.6 µM in the series with Human alphaherpesvirus 3 [4]. In series [5], the MCC at 72 h is more than 100 µM. Also, it took 60 µM to reach half-maximal cytotoxicity in series [6] (CC50 at 72 h). Moreover, the result (in series [7]; in the series on Influenza A virus [8]; in the series with Influenza A virus [9]; in the series on Influenza B virus; in the series with Human respirovirus 3; in series [10]) was inactive. The result (with Sindbis virus; in the series on Punta Toro virus; in series [11]; in the series on Coxsackievirus B4; in [12]) was inactive.

As to `CC(C)(C)C(=O)OCOP(=O)(C/C=C/Cn1cnc2c(NC3CC3)nc(N)nc21)OCOC(=O)C(C)(C)C`, the EC50 turned out to be 20 µM in the series on Vaccinia virus; 16.3 µM with Human alphaherpesvirus 1 [1]; 7.2 µM with Human alphaherpesvirus 2; 16.3 µM with Human alphaherpesvirus 1 [2]; 0.8 µM in the series on Human alphaherpesvirus 3 [3]; 0.8 µM in the series with Human alphaherpesvirus 3 [4]. In series [5], the MCC at 72 h is more than 100 µM. In addition, it took 2.3 µM to reach half-maximal cytotoxicity in series [6] (CC50 at 72 h). The outcome (in series [7]; in the series with Influenza A virus [8]; with Influenza A virus [9]; with Influenza B virus; in the series on Human respirovirus 3; in series [10]) was inactive. Also, the result (in the series on Sindbis virus; in the series on Punta Toro virus; in series [11]; in the series with Coxsackievirus B4; in series [12]) was inactive.

With `Nc1nc2c(ncn2COCCO)c(=O)[nH]1` [ACYCLOVIR], the EC50 with Vaccinia virus was more than 250 µM. Also, the MCC at 72 h in series [5] is more than 100 µM. The compound further came in with a CC50 at 72 h in series [6] of 134 µM.

`CC(C)(C)C(=O)OCOP(=O)(C/C=C/Cn1cnc2c(NC3CCCCC3)ncnc21)OCOC(=O)C(C)(C)C`: the EC50 with Vaccinia virus was more than 100 µM; with Human alphaherpesvirus 1 [1], more than 100 µM; with Human alphaherpesvirus 2 it was more than 100 µM; in the series on Human alphaherpesvirus 1 [2], more than 100 µM; with Human alphaherpesvirus 3 [3] it was 20 µM; with Human alphaherpesvirus 3 [4], more than 20 µM. Also, the MCC at 72 h in [5] came to 100 µM. Besides, the midpoint of cytotoxicity in [6], the CC50 at 72 h, lay at 11.4 µM. Moreover, the outcome (in series [7]; in the series with Influenza A virus [8]; in the series with Influenza A virus [9]; in the series with Influenza B virus; in the series with Human respirovirus 3; in [10]) was inactive. The result (in the series with Sindbis virus; with Punta Toro virus; in [11]; with Coxsackievirus B4; in [12]) was inactive.

In the case of `CC(C)(C)C(=O)OCOP(=O)(C/C=C/Cn1cnc2c(N)ncnc21)OCOC(=O)C(C)(C)C`, the EC50 was more than 100 µM in the series on Vaccinia virus; more than 100 µM in the series on Human alphaherpesvirus 1 [1]; 45 µM in the series with Human alphaherpesvirus 2; 20 µM with Human alphaherpesvirus 1 [2]; 12.6 µM in the series on Human alphaherpesvirus 3 [3]; 13.5 µM in the series on Human alphaherpesvirus 3 [4]. Further, the MCC at 72 h in series [5] was more than 100 µM. In [6], half-maximal cytotoxicity (CC50 at 72 h) was put at 11.6 µM. Moreover, the result (in series [7]; with Influenza A virus [8]; in the series on Influenza A virus [9]; with Influenza B virus; with Human respirovirus 3; in [10]) was inactive. Also, the result (in the series on Sindbis virus; in the series on Punta Toro virus; in [11]; with Coxsackievirus B4; in series [12]) was inactive.

Take `CC(C)c1ccc(Nc2nc(N)nc3c2ncn3C/C=C/CP(=O)(OCOC(=O)C(C)(C)C)OCOC(=O)C(C)(C)C)cc1`: the concentration giving a half-maximal response (EC50) in the series with Vaccinia virus is more than 100 µM; in the series with Human alphaherpesvirus 1 [1], more than 100 µM; in the series on Human alphaherpesvirus 2 it was more than 100 µM; in the series on Human alphaherpesvirus 1 [2], more than 100 µM; in the series with Human alphaherpesvirus 3 [3], more than 20 µM; in the series with Human alphaherpesvirus 3 [4], more than 100 µM. In addition, the MCC at 72 h in [5] is more than 100 µM. In addition, in series [6], the CC50 at 72 h came to 46 µM. Besides, the outcome (in [7]; in the series on Influenza A virus [8]; in the series on Influenza A virus [9]; in the series on Influenza B virus; in the series with Human respirovirus 3; in series [10]) was inactive. For the same compound, the outcome (in the series on Sindbis virus; in the series with Punta Toro virus; in series [11]; with Coxsackievirus B4; in [12]) was inactive.

Take `CC(C)(C)C(=O)OCOP(=O)(C/C=C/Cn1cnc2c(Cl)ncnc21)OCOC(=O)C(C)(C)C`: the EC50 in the series on Vaccinia virus, in the series on Human alphaherpesvirus 1 [1], in the series on Human alphaherpesvirus 2, in the series with Human alphaherpesvirus 1 [2], in the series on Human alphaherpesvirus 3 [3] and in the series with Human alphaherpesvirus 3 [4] was more than 20 µM throughout. For the same compound, the MCC at 72 h in series [5] amounted to 100 µM. Also, it took 10.5 µM to reach half-maximal cytotoxicity in [6] (CC50 at 72 h). For the same compound, the result (in series [7]; in the series with Influenza A virus [8]; in the series with Influenza A virus [9]; in the series on Influenza B virus; with Human respirovirus 3; in series [10]) was inactive. Also, the result (in the series on Sindbis virus; in the series with Punta Toro virus; in series [11]; with Coxsackievirus B4; in series [12]) was inactive.

With `CC(C)(C)C(=O)OCOP(=O)(C/C=C/Cn1cnc2c(=O)[nH]cnc21)OCOC(=O)C(C)(C)C`, the EC50 is more than 100 µM in the series on Vaccinia virus; more than 100 µM in the series with Human alphaherpesvirus 1 [1]; more than 100 µM in the series with Human alphaherpesvirus 2; more than 100 µM in the series with Human alphaherpesvirus 1 [2]; more than 100 µM in the series on Human alphaherpesvirus 3 [3]; more than 20 µM in the series with Human alphaherpesvirus 3 [4]. Further, the MCC at 72 h in [5] is more than 100 µM. The same compound registered a CC50 at 72 h in [6] of 51.9 µM. Further, the result (in series [7]; with Influenza A virus [8]; with Influenza A virus [9]; in the series on Influenza B virus; in the series with Human respirovirus 3; in [10]) was inactive. Besides, the result (in the series on Sindbis virus; in the series with Punta Toro virus; in [11]; in the series with Coxsackievirus B4; in series [12]) was inactive.

Take `CC(C)(C)C(=O)OCOP(=O)(C/C=C/Cn1cnc2c(=O)n3cc[nH]c3nc21)OCOC(=O)C(C)(C)C`: the EC50 with Vaccinia virus is more than 100 µM; with Human alphaherpesvirus 1 [1] it was more than 100 µM; in the series on Human alphaherpesvirus 2 it was more than 100 µM; in the series on Human alphaherpesvirus 1 [2] it was more than 100 µM; in the series on Human alphaherpesvirus 3 [3], 17.3 µM; in the series on Human alphaherpesvirus 3 [4] it was 40.7 µM. Also, in [5], the MCC at 72 h was more than 100 µM. The result (in [7]; with Influenza A virus [8]; with Influenza A virus [9]; in the series with Influenza B virus; in the series on Human respirovirus 3; in [10]) was inactive. The result (with Sindbis virus; in the series with Punta Toro virus; in series [11]; in the series on Coxsackievirus B4; in [12]) was inactive.

With `O=c1[nH]c(=O)n([C@H]2C[C@H](O)[C@@H](CO)O2)cc1/C=C/Br` [BRIVUDINE], the EC50 turned out to be 5 µM in the series on Vaccinia virus, 0.08 µM in the series with Human alphaherpesvirus 1 [1] and 50 µM in the series on Human alphaherpesvirus 2. The MCC at 72 h in [5] was more than 100 µM.

On to `Nc1ccn(C[C@@H](CO)OCP(=O)(O)O)c(=O)n1` [CIDOFOVIR], for which the EC50 in the series on Vaccinia virus worked out at 10 µM; in the series on Human alphaherpesvirus 1 [1], 1.2 µM; in the series with Human alphaherpesvirus 2, 1 µM.

The values are drawn from ChEMBL document CHEMBL2146385, “Synthesis and antiviral evaluation of bis(POM) prodrugs of (E)-[4'-phosphono-but-2'-en-1'-yl]purine nucleosides” (Eur J Med Chem, 2012).
